{"source": "ChEMBL document CHEMBL2203081", "about": "(Bioorg Med Chem Lett, 2012)", "key": {"[1]": {"target": "Death-associated protein kinase 1 (Homo sapiens) (UniProt P53355)", "sequence (P53355 whole entry, looked up)": "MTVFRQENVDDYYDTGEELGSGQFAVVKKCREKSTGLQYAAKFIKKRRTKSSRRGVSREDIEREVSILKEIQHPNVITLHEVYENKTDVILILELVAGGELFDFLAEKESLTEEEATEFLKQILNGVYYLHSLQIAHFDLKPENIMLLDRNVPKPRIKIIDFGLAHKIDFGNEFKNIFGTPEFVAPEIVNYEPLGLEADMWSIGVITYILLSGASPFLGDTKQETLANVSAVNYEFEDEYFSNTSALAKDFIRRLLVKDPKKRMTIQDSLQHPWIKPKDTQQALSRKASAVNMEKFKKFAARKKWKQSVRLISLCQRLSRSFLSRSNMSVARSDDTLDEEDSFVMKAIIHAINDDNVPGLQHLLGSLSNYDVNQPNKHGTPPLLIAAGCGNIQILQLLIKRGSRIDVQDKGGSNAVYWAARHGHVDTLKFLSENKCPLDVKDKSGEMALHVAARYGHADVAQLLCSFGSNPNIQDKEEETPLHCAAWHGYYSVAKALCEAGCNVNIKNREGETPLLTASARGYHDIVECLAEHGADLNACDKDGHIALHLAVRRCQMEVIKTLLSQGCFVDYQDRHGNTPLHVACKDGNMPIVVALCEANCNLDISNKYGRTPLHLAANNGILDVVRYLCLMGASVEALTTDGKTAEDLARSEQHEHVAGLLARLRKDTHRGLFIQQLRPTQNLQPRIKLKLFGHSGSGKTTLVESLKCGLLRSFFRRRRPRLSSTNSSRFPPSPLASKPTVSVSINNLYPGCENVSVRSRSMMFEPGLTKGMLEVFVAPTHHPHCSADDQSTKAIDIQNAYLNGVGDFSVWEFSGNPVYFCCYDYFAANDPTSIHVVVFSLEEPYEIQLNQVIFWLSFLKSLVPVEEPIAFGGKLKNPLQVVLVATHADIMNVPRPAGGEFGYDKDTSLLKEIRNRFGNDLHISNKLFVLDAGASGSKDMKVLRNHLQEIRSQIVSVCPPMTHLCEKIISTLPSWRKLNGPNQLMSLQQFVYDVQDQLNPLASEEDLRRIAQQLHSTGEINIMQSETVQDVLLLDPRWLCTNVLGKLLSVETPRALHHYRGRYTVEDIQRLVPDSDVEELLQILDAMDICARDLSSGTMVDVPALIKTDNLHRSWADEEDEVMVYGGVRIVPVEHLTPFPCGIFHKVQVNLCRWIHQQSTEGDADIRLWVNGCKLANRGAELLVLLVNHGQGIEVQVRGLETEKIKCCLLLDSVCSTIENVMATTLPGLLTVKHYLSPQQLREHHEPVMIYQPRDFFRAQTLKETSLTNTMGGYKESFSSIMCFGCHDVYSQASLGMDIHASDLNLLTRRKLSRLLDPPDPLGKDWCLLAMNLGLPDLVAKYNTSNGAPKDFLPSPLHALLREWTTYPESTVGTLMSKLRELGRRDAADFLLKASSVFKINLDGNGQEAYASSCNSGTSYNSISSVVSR", "assay": "Inhibition of DAPK1 assessed as residual activity at 10 uM relative to control", "how_it_was_run": "(§1)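 Competition kinase-binding assay (KINOMEscan) across a non-redundant panel of 329 kinases beyond the radiometric panel; residual binding expressed relative to control.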"}, "[2]": {"target": "Casein kinase I isoform gamma-3 (Homo sapiens) (UniProt Q9Y6M4)", "assay": "Inhibition of CSNK1G3 assessed as residual activity at 10 uM relative to control", "how_it_was_run": "as §1"}, "[3]": {"target": "Dual specificity protein kinase CLK1 (Homo sapiens) (UniProt P49759)", "assay": "Inhibition of CLK1 assessed as residual activity at 10 uM relative to control"}, "[4]": {"target": "T1, Serine/threonine-protein kinase D1 (Homo sapiens) (UniProt Q15139)", "T1 sequence (whole entry)": "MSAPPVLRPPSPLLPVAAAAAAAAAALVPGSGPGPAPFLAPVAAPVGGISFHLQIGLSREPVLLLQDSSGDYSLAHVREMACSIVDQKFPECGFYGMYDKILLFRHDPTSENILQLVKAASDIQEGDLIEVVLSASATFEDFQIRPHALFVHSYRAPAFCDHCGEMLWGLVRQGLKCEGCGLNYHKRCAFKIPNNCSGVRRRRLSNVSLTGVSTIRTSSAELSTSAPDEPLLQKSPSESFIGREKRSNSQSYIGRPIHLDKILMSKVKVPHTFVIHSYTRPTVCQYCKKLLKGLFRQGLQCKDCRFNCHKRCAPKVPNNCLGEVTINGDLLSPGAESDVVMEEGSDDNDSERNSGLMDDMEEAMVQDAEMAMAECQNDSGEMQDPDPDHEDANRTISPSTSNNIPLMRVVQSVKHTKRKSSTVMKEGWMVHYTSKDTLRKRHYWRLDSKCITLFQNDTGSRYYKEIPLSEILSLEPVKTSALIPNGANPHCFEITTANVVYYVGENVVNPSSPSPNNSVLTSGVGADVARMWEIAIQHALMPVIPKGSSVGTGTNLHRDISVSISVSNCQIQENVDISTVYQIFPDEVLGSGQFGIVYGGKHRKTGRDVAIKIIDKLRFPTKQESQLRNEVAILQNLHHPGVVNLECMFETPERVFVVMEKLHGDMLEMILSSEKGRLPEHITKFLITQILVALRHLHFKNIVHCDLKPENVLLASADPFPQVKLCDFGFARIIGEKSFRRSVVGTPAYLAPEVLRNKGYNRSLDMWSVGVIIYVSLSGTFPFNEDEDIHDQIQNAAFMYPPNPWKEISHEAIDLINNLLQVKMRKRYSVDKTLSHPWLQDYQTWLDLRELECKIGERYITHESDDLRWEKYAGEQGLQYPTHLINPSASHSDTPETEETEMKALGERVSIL", "assay": "Inhibition of PKD1 assessed as residual activity at 1 uM"}, "[5]": {"target": "Serine/threonine-protein kinase 36 (Homo sapiens) (UniProt Q9NRP7)", "sequence (Q9NRP7 whole entry)": "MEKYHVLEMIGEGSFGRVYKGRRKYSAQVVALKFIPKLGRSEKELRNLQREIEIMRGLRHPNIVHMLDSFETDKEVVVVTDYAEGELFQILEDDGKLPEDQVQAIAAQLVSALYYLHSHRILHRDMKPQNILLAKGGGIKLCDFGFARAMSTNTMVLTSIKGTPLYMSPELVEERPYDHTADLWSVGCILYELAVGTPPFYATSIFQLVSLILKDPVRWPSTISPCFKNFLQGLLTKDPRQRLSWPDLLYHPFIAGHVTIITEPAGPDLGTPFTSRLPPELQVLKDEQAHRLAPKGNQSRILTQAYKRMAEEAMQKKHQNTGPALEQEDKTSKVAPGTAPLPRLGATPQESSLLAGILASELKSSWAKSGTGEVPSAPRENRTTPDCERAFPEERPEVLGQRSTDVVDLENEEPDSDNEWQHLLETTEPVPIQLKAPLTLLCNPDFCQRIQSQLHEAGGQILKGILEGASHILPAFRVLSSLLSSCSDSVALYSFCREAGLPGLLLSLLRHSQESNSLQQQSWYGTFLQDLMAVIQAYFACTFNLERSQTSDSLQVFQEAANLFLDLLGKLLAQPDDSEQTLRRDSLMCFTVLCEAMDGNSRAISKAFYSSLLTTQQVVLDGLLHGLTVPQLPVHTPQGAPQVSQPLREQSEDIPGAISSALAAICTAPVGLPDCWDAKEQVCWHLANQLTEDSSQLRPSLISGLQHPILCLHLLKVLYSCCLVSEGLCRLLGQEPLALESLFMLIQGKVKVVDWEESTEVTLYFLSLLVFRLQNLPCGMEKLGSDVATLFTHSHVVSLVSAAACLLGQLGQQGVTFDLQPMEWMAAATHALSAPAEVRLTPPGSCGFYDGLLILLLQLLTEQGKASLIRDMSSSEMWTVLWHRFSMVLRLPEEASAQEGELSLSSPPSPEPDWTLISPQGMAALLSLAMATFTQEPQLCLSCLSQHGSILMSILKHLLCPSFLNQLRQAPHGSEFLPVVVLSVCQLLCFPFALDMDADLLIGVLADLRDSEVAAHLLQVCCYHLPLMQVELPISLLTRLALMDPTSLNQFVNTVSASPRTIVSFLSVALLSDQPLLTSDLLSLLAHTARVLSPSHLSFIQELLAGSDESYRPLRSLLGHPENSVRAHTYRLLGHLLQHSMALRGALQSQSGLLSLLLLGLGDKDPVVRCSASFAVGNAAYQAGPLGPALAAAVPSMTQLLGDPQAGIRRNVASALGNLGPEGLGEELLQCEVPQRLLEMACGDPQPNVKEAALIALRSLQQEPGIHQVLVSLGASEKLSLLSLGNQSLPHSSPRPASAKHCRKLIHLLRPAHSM", "assay": "Inhibition of STK36 assessed as residual activity at 10 uM relative to control"}, "[6]": {"target": "Serine/threonine-protein kinase 3 (Homo sapiens) (UniProt Q13188)", "sequence (Q13188 whole entry)": "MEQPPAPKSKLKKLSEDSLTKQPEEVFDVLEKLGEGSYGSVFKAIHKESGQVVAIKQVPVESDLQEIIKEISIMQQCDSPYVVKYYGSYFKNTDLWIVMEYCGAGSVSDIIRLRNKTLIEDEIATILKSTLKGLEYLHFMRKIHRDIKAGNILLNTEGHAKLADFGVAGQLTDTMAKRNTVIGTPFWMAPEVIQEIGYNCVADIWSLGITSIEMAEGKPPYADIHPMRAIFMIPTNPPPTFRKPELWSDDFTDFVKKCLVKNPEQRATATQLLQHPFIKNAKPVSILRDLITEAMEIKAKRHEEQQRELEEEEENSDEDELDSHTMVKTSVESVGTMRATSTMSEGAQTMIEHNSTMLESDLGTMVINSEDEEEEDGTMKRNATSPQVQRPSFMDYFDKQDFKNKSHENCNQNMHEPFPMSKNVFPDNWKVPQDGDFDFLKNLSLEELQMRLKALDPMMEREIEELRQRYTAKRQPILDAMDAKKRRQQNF", "assay": "Inhibition of MST2 assessed as residual activity at 1 uM"}, "[7]": {"target": "Maternal embryonic leucine zipper kinase (Homo sapiens) (UniProt Q14680)", "assay": "Inhibition of MELK assessed as residual activity at 1 uM"}, "[8]": {"target": "Glycogen synthase kinase-3 beta (Homo sapiens) (UniProt P49841)", "assay": "Inhibition of GSK3b assessed as residual activity at 1 uM", "how_it_was_run": "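Radioactivity-based enzymatic activity assay of the named kinase, run as part of a 131-kinase specificity panel at the National Centre for Protein Kinase Profiling (Dundee). Residual activity was read at the stated single inhibitor concentration.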"}, "[9]": {"target": "T2, Serine/threonine-protein kinase STK11 (Homo sapiens) (UniProt Q15831)", "T2 sequence (whole entry)": "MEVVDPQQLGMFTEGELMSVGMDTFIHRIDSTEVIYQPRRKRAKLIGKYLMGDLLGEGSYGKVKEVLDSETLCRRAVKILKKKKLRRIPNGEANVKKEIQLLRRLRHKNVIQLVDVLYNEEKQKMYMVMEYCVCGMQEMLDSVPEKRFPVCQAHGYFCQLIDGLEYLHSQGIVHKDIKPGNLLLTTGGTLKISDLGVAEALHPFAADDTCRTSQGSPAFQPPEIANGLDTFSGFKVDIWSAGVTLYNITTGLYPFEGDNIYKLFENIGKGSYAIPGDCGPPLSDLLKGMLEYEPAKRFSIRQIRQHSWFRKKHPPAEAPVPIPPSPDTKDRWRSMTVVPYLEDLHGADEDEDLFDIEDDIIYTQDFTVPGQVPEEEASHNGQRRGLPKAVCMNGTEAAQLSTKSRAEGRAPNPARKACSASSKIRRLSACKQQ", "assay": "Inhibition of LKB1 assessed as residual activity at 10 uM relative to control"}, "[10]": {"target": "Mast/stem cell growth factor receptor Kit (Homo sapiens) (UniProt P10721)", "assay": "Inhibition of KIT assessed as residual activity at 10 uM relative to control"}, "[11]": {"target": "Mitogen-activated protein kinase 10 (Homo sapiens) (UniProt P53779)", "assay": "Inhibition of JNK3 assessed as residual activity at 10 uM relative to control"}, "[12]": {"target": "Interleukin-1 receptor-associated kinase 4 (Homo sapiens) (UniProt Q9NWZ3)", "assay": "Inhibition of IRAK4 assessed as residual activity at 10 uM relative to control"}, "[13]": {"target": "BMP-2-inducible protein kinase (Homo sapiens) (UniProt Q9NSY1)", "assay": "Inhibition of BIKE assessed as residual activity at 10 uM relative to control"}, "[14]": {"test_system": "Tyrosine-protein kinase ABL1 (Homo sapiens), P00519 [E255K]", "sequence (P00519 whole entry E255K)": "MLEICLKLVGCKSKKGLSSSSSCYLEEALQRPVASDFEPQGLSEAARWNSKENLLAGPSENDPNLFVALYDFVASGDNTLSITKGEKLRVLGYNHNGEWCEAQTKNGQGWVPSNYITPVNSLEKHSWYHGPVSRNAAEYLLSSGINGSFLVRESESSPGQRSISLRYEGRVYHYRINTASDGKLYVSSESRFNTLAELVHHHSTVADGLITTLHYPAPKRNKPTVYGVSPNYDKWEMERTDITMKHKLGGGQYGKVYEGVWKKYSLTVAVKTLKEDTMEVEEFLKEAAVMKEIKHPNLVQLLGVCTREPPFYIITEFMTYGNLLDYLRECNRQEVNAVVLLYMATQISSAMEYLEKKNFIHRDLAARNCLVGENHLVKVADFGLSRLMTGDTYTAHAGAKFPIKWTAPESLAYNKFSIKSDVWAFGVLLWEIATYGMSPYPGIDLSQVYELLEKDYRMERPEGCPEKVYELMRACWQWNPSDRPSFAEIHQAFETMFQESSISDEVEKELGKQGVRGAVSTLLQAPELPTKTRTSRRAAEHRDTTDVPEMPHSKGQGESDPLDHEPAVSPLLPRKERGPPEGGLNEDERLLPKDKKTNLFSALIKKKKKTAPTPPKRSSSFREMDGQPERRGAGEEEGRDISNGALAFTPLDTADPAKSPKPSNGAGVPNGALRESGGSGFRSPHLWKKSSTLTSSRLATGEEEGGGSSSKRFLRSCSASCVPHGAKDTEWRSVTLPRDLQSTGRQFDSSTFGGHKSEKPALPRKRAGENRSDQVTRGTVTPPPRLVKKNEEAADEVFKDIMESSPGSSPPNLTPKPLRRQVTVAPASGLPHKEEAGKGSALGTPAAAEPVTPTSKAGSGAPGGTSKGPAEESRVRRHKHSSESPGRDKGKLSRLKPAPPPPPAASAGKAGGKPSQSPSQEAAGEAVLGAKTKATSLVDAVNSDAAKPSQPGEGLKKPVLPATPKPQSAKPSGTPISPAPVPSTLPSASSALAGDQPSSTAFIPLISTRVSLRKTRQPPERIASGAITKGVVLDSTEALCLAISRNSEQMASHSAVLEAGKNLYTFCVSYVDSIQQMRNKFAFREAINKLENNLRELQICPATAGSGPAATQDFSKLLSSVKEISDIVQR", "assay": "Inhibition of phosphorylated ABL1 E255K mutant assessed as residual activity at 10 uM relative to control"}, "[15]": {"target": "Receptor-interacting serine/threonine-protein kinase 2 (Homo sapiens) (UniProt O43353)", "assay": "Inhibition of RIPK2 assessed as residual activity at 10 uM"}, "[16]": {"target": "T1, Serine/threonine-protein kinase D1 (Homo sapiens)", "assay": "Inhibition of PKD1 assessed as residual activity at 10 uM"}, "[17]": {"target": "Focal adhesion kinase 1 (Homo sapiens) (UniProt Q05397)", "assay": "Inhibition of FAK assessed as residual activity at 10 uM relative to control"}, "[18]": {"target": "Protein-tyrosine kinase 6 (Homo sapiens) (UniProt Q13882)", "sequence (Q13882 whole entry, looked up)": "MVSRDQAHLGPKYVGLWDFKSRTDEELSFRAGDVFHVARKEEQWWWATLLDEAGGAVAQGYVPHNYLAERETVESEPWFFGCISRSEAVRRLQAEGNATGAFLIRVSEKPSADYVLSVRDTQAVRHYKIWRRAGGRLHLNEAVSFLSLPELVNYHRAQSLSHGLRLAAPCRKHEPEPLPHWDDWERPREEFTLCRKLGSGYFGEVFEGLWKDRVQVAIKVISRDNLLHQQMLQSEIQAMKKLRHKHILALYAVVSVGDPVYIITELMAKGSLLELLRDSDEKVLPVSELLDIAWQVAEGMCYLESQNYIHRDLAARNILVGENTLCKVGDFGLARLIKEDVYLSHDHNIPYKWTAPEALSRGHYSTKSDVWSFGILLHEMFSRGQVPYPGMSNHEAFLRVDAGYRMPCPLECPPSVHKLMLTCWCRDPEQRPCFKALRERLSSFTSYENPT", "assay": "Inhibition of BRK assessed as residual activity at 10 uM", "how_it_was_run": "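Radioactivity-based enzymatic assay against a panel of 131 kinases (Dundee profiling). Activity remaining was measured with compound present at the stated concentration.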"}, "[19]": {"test_system": "Mus musculus", "assay": "Oral bioavailability in Swiss albino mouse at 10 mg/kg", "type": "ADME, organism-based", "conditions": "in vivo"}, "[20]": {"target": "Myosin light chain kinase family member 4 (Homo sapiens) (UniProt Q86YV6)", "assay": "Inhibition of MYLK4 assessed as residual activity at 10 uM relative to control"}, "[21]": {"target": "Serine/threonine-protein kinase MRCK beta (Homo sapiens) (UniProt Q9Y5S2)", "assay": "Inhibition of MRCKB assessed as residual activity at 10 uM relative to control"}, "[22]": {"target": "Mitogen-activated protein kinase kinase kinase 10 (Homo sapiens) (UniProt Q02779)", "assay": "Inhibition of MLK2 assessed as residual activity at 10 uM relative to control"}}}
{"smiles": "O=C(Nc1cccnc1)c1cc(-c2ccnc(F)c2)ccc1OCc1ccccc1", "values": [{"measurement": "Activity", "setting": "[1]", "result": 40, "unit": "%"}, {"measurement": "Activity", "setting": "[2]", "result": 26, "unit": "%"}, {"measurement": "Activity", "setting": "[3]", "result": 66, "unit": "%"}, {"measurement": "Activity", "setting": "[4]", "result": 80, "unit": "%"}, {"measurement": "Activity", "setting": "[5]", "result": 63, "unit": "%"}, {"measurement": "Activity", "setting": "[6]", "result": 103, "unit": "%"}, {"measurement": "Activity", "setting": "[7]", "result": 102, "unit": "%"}, {"measurement": "Activity", "setting": "[8]", "result": 119, "unit": "%"}, {"measurement": "Activity", "setting": "[9]", "result": 71, "unit": "%"}, {"measurement": "Activity", "setting": "[10]", "result": 39, "unit": "%"}, {"measurement": "Activity", "setting": "[11]", "result": 52, "unit": "%"}, {"measurement": "Activity", "setting": "[12]", "result": 58, "unit": "%"}, {"measurement": "Activity", "setting": "[13]", "result": 65, "unit": "%"}, {"measurement": "Activity", "setting": "[14]", "result": 75, "unit": "%"}, {"measurement": "Activity", "setting": "[15]", "result": 56, "unit": "%"}, {"measurement": "Activity", "setting": "[16]", "result": 76, "unit": "%"}, {"measurement": "Activity", "setting": "[17]", "result": 63, "unit": "%"}, {"measurement": "Activity", "setting": "[18]", "result": 101, "unit": "%"}, {"measurement": "F", "setting": "[19]", "result": 12.2, "unit": "%"}, {"measurement": "Activity", "setting": "[20]", "result": 80, "unit": "%"}, {"measurement": "Activity", "setting": "[21]", "result": 59, "unit": "%"}, {"measurement": "Activity", "setting": "[22]", "result": 77, "unit": "%"}]}
